Tests used:
[1] = Metabolic stability in rat liver microsomes assessed as compound remaining after 10 mins; type: ADME; settings: read-out: Stability
In short: (§1)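 Compound was incubated with human, mouse or rat liver microsomal preparations. Stability is the percent of compound remaining after 10 min.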

[2] = (§2) Metabolic stability in human liver microsomes assessed as compound remaining after 10 mins; type: ADME; settings: liver microsomes, read-out: Stability; in short: as §1
[3] = test system: Mus musculus; experiment: Inhibition of CSF-1-induced c-fos gene expression in mouse spleen at 20 mg/kg, po after 6 hrs; type: functional
In short: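 In the mouse pharmacodynamic model, compound was given orally. Spleen c-fos mRNA induced by an iv injection of CSF-1 was measured 6 or 8 h after dosing.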

[4] = target: Mast/stem cell growth factor receptor Kit (Homo sapiens, UniProt P10721); experiment: Inhibition of KIT (unknown origin)
[5] = Terminal half life in Sprague-Dawley rat at 5 mg/kg, po; type: ADME, organism-based; set-up: dose 5 mg/kg, route oral; settings: in vivo, read-out: beta t1/2 (converted)
[6] = Oral bioavailability in Sprague-Dawley rat at 5 mg/kg; type: ADME, organism-based; settings: in vivo
[7] = Volume of distribution in Sprague-Dawley rat at 1 mg/kg, iv; type: ADME, organism-based; set-up: dose 1 mg/kg, route intravenous; settings: in vivo
[8] = Systemic clearance in Sprague-Dawley rat at 1 mg/kg, iv; type: ADME, organism-based; set-up: dose 1 mg/kg, route intravenous; settings: in vivo
[9] = AUC in Sprague-Dawley rat at 5 mg/kg, po; type: ADME, organism-based; set-up: dose 5 mg/kg, route oral; settings: plasma
[10] = Tmax in Sprague-Dawley rat at 5 mg/kg, po; type: ADME, organism-based; set-up: dose 5 mg/kg, route oral; settings: in vivo
[11] = Cmax in Sprague-Dawley rat at 5 mg/kg, po; type: ADME, organism-based; set-up: dose 5 mg/kg, route oral; settings: in vivo
[12] = test system: Liver microsome; experiment: as §2; type: ADME; settings: microsomes, 10 min; in short: as §1

Mast/stem cell growth factor receptor Kit, sequence (P10721 whole entry): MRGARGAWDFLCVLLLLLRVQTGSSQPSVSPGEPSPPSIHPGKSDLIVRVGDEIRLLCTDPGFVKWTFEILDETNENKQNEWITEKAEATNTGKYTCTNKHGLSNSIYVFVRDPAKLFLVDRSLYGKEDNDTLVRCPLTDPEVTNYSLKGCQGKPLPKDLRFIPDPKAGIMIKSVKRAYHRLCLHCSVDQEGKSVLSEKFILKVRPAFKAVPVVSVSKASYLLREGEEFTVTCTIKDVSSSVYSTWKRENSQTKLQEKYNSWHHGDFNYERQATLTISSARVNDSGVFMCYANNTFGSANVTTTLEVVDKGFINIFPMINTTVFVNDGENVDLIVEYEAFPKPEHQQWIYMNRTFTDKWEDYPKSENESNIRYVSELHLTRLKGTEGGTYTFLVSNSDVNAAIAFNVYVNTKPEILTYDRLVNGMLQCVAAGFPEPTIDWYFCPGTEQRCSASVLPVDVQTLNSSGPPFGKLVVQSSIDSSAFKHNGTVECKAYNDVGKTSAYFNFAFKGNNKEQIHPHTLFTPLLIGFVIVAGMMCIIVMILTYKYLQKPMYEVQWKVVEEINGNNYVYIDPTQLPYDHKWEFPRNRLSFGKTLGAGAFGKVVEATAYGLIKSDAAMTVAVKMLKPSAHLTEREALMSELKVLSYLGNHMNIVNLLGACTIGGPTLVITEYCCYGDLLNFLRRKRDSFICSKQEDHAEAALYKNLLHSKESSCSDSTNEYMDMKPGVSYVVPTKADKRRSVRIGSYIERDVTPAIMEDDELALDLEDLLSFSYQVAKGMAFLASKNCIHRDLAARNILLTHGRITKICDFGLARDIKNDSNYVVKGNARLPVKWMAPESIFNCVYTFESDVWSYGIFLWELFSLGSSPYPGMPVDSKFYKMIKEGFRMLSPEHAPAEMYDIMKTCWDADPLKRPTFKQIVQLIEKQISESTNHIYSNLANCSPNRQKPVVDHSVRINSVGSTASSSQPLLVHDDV

`COCCNCC(C)(C)c1ccc(NC(=O)c2nc(C#N)c[nH]2)c(C2=CCC(C)(C)CC2)c1` gave a remaining at 10 min [1] of 39%, a remaining at 10 min [2] of 35% and an inhibition in vivo at 20 mg/kg [3] of 0%. The IC50 [4] was 110 nM.

`CC1(C)CC=C(c2cc(C(C)(C)N3CCN(CCO)CC3)ccc2NC(=O)c2nc(C#N)c[nH]2)CC1.Cl` showed a half-life [5] of 6.5 h, a bioavailability [6] of 31% and a Vd [7] of 7.6 L/kg. For the same compound, the clearance [8] was 34 mL/min/kg, the AUC [9] was 690 ng·h/mL and the Tmax [10] was 2.8 h. For the same compound, the Cmax [11] was 210 nM.

With `CC(=O)N1CCN(C(C)(C)c2ccc(NC(=O)c3nc(C#N)c[nH]3)c(C3=CCC(C)(C)CC3)c2)CC1` the Stability [12] was “ND(Insoluble)” and the IC50 [4] was 40 nM.

From ChEMBL document CHEMBL3085648, “Enhancement of kinase selectivity in a potent class of arylamide FMS inhibitors” (Bioorg Med Chem Lett, 2013)
